Here are results for four compounds from PMC7029422 (Bioorganic & medicinal chemistry, 2020).

Test [1] deals with MDA-MB-435 human melanoma cells. Kind of test: Cytotoxicity against MDA-MB-435 cells. The test is classed as cell-based. The settings on record: MDA-MB-435, 72 h, read-out: IC50 value toward the MDA-MB-435 human melanoma cells.
Test [2] concerns HT-29 human colon cancer cells. Kind of test: Cytotoxicity against HT-29 cells. The settings on record: HT-29, 72 h, read-out: IC50 value toward the HT-29 human colon cancer cells. It counts as cell-based.
Test [3] has as its system glucose uptake in H1299 human lung cancer cells. Kind of test: Glucose uptake assay. It counts as cell-based. The settings on record: 30 μM, 15 min treatment; WZB117 30 μM as positive control. An outline of the steps: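 H1299 cells (DMEM, 25 mM glucose, 10% FBS, 37 °C, 5% CO2) in 24-well plates; washed, serum-starved in FBS-free DMEM 1.5 h, then 30 min in glucose-free KRP. Test compound at final 30 μM for 15 min. Uptake then started with 37 MBq/L 2-deoxy-D-[3H]glucose plus 1 mM glucose (final) for 40 min. Stopped with PBS; lysate radioactivity counted by liquid scintillation. Triplicate, three independent experiments; Student's t-test versus vehicle.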

For test [4], the target named is Na^+/K^+-ATPase (adenosine 5′-triphosphatase from porcine cerebral cortex). The settings on record: read-out: Na+/K+-ATPase activity inhibition, IC50; previous investigation; cited from earlier work.
In test [5] the test system is OVCAR3 human ovarian cancer cells. Kind of test: Cytotoxicity against OVCAR3 cells. The test is classed as cell-based. The settings on record: OVCAR-3, 72 h, read-out: IC50 value toward the OVCAR3 human ovarian cancer cells.

Entries after “also recorded” stand apart in the source; their conditions may differ.

As to `CO[C@H]1[C@H](O[C@H]2CC[C@]3(C=O)[C@H]4CC[C@]5(C)[C@](O)(C6=CC(=O)OC6)CC[C@]5(O)[C@@H]4CC[C@]3(O)C2)O[C@H](C)[C@H](O)[C@@H]1OC` [Compound 1, (3β)-3-[(2,3-di-O-methyl-β-D-fucopyranosyl)oxy]-5β,14β,17β-trihydroxy-19-oxo-17-epi-card-20(22)-enolide], the IC50 in test [1] was greater than 20000 nM.
The same measure, in the same setting: under `CO[C@H]1[C@H](O[C@H]2CC[C@]3(C=O)[C@H]4CC[C@]5(C)[C@@H]6CC[C@]5(O[C@H]5OC(=O)C[C@H]56)[C@@H]4CC[C@]3(O)C2)O[C@H](C)[C@H](O)[C@@H]1OC` [Compound 3a, (+)-20,22-dihydro-14,21-epoxystrebloside] stands greater than 20000 nM.
With `CC(=O)O[C@H]1C(=O)[C@@]2(C)[C@H]([C@H](OC(=O)c3ccccc3)[C@]3(O)C[C@H](OC(=O)[C@H](O)[C@@H](NC(=O)c4ccccc4)c4ccccc4)C(C)=C1C3(C)C)[C@]1(OC(C)=O)CO[C@@H]1C[C@@H]2O` [Paclitaxel, reference compound], in test [2], the IC50 turned out to be 0.8 nM.
In the case of `CO[C@H]1[C@H](O[C@H]2CC[C@]3(C=O)[C@H]4CC[C@]5(C)[C@@H](C6=CC(=O)OC6)CC[C@]5(O)[C@@H]4CC[C@]3(O)C2)O[C@H](C)[C@H](O)[C@@H]1OC` [Compound 3, (+)-strebloside], the IC50 is 170 nM in test [2], 160 nM in test [4] and 130 nM in test [5]. In addition, in test [3], the “Inhibition of glucose uptake/transport in H1299 cells” value is “did not inhibit glucose uptake; also recorded: did not inhibit glucose transport”.
